Test results reported in ChEMBL document CHEMBL3286255, “Rational design and synthesis of novel thiazolidin-4-ones as non-nucleoside HIV-1 reverse transcriptase inhibitors” (Bioorg Med Chem, 2014).

Columns and labels:
[1] = tested on: Human immunodeficiency virus 1; test: Antiviral activity against X4 tropic Human immunodeficiency virus 1 UG070 subtype D infected in human TZM-bl cells assessed as reduction in virus-induced cytopathic effect after 48 hrs by luminescence assay; assay type: functional, organism-based
Summary of the method: (§1)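 TZM-bl cells (HeLa-derived; CD4, CXCR4, CCR5; LTR-driven luciferase) seeded 1×10^4/well, left overnight at 37 °C, 5% CO2, then infected with 400 TCID50 virus for 2 h. Serial compound dilutions added in duplicate, only at levels giving >50% viability. […] Mean of two independent assays; nevirapine as positive control.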

[2] = Selectivity index, ratio of CC50 for human TZM-bl cells to EC50 for X4 tropic Human immunodeficiency virus 1 3B subtype B; assay type: toxicity, cell-based; conditions: read-out: Ratio CC50/EC50
[3] = tested on: Human immunodeficiency virus; test: Inhibition of HIV reverse transcriptase at 100 ug/ml after 1 hr by ELISA relative to control
Summary of the method: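 Kit ELISA for HIV RT. Template/primer, biotin- and DIG-labelled dNTPs and RT enzyme in lysis buffer incubated 1 h at 37 °C. Product captured on streptavidin, detected with anti-DIG-peroxidase and ABTS substrate, and read at 405 nm. Percent inhibition calculated against a no-inhibitor sample.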

[4] = tested on: Human immunodeficiency virus 1; test: Antiviral activity against R5 tropic Human immunodeficiency virus 1 ADA5 subtype B infected in human TZM-bl cells assessed as reduction in virus-induced cytopathic effect after 48 hrs by luminescence assay; assay type: functional, organism-based; summary of the method: as §1
[5] = tested on: Human immunodeficiency virus 1; test: Antiviral activity against R5 tropic Human immunodeficiency virus 1 VB59 subtype C infected in human TZM-bl cells assessed as reduction in virus-induced cytopathic effect after 48 hrs by luminescence assay; assay type: functional, organism-based; summary of the method: as §1
[6] = Selectivity index, ratio of CC50 for human TZM-bl cells to EC50 for X4 tropic Human immunodeficiency virus 1 UG070 subtype D; assay type: toxicity, cell-based; conditions: read-out: Ratio CC50/EC50
[7] = Cytotoxicity against human TZM-bl cells after 48 hrs by MTT assay; assay type: cell-based
Summary of the method: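 TZM-bl cells seeded 1×10^4/well and left overnight at 37 °C, 5% CO2. Medium then replaced with a two-fold dilution series of compound in quadruplicate. […] Mean of three independent assays.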

[8] = Selectivity index, ratio of CC50 for human TZM-bl cells to EC50 for R5 tropic Human immunodeficiency virus 1 VB59 subtype C; assay type: toxicity, cell-based; conditions: read-out: Ratio CC50/EC50
[9] = Selectivity index, ratio of CC50 for human TZM-bl cells to EC50 for R5 tropic Human immunodeficiency virus 1 ADA5 subtype B; assay type: toxicity, cell-based; conditions: read-out: Ratio CC50/EC50
[10] = tested on: Human immunodeficiency virus 1; test: Antiviral activity against X4 tropic Human immunodeficiency virus 1 3B subtype B infected in human TZM-bl cells assessed as reduction in virus-induced cytopathic effect after 48 hrs by luminescence assay; assay type: functional, organism-based; summary of the method: as §1
[11] = Human immunodeficiency virus 1, UG070 subtype D, TZM-bl, 48 h, read-out: EC50
[12] = Human immunodeficiency virus 1, ADA5 subtype B, TZM-bl, 48 h, read-out: EC50
[13] = Human immunodeficiency virus 1, VB59 subtype C, TZM-bl, 48 h, read-out: EC50
[14] = Human immunodeficiency virus 1, 3B subtype B, TZM-bl, 48 h, read-out: EC50

Row | Compound | EC50 [1, 11] [µM] | selectivity ratio [2] | inhibition [3] [%] | EC50 [4, 12] [µM] | EC50 [5, 13] [µM] | selectivity ratio [6] | CC50 at 48 h [7] [µM] | selectivity ratio [8] | selectivity ratio [9] | EC50 [10, 14] [µM] | EC50 ([1]; tzm-bl) | EC50 ([5]; tzm-bl) | EC50 ([10]; tzm-bl) | EC50 ([4]; tzm-bl)
1 | Cc1ccc(S(=O)(=O)NN2C(=O)CSC2c2c(F)cccc2Cl)cc1 (configuration not stated) | 72.4 | 2.15 | 56.3 | 64.6 | 81.6 | 1.87 | 136 | 1.66 | 2.1 | 63.1 | – | – | – | –
2 | O=C1CSC(c2c(F)cccc2Cl)N1Nc1ccccn1 (configuration not stated) | 4.66 | 72.7 | 97.5 | 3.79 | 5.31 | 32.7 | 153 | 28.7 | 40.2 | 2.1 | – | – | – | –
3 | O=C(NN1C(=O)CSC1c1c(Cl)cccc1Cl)c1ccncc1 (configuration not stated) | – | 4.64 | 18.9 | 9.72 | 26.3 | – | 170 | 6.47 | 17.5 | 36.7 | Not Active | – | – | –
4 | COc1cc(OC)nc(N2C(=O)CSC2c2ccc(C#N)cc2)n1 (configuration not stated) | – | 1.27 | 12.2 | 57 | – | – | 86.5 | – | 1.51 | 68 | Not Active | Not Active | – | –
5 | Cc1ccc(S(=O)(=O)NN2C(=O)CSC2c2c(Cl)cccc2Cl)cc1 (configuration not stated) | – | 2.57 | 57.9 | 4.55 | – | – | 75.7 | – | 16.6 | 29.4 | Not Active | Not Active | – | –
6 | Cc1cc(C)nc(N2C(=O)CSC2c2ccc(C#N)cc2)n1 (configuration not stated) | – | 0.97 | 41.5 | 99.3 | – | – | 113 | – | 1.13 | 115 | Not Active | Not Active | – | –
7 | O=C1CSC(c2c(Cl)cccc2Cl)N1Nc1ccccn1 (configuration not stated) | 1.17 | 150 | 97.4 | 1.85 | 1.7 | 127 | 149 | 87.6 | 80.5 | 0.99 | – | – | – | –
8 | Cc1cc(N2C(=O)CSC2c2c(Cl)cccc2[N+](=O)[O-])nc(C)c1Br (configuration not stated) | – | – | 77.8 | – | – | – | – | – | – | – | – | – | – | –
9 | N#Cc1ccc(NN2C(=O)CSC2c2c(F)cccc2F)cc1 (configuration not stated) | 56.9 | 1 | 34.5 | 26.6 | 48.9 | 0.74 | 42.2 | 0.86 | 1.58 | 42.6 | – | – | – | –
10 | COc1cc(OC)nc(N2C(=O)CSC2c2c(F)cccc2Cl)n1 (configuration not stated) | 0.24 | 545 | 95.4 | 0.16 | 0.32 | 409 | 98.2 | 307 | 614 | 0.18 | – | – | – | –
11 | Cc1ccnc2c1NC(=O)c1cccnc1N2C1CC1 [NEVIRAPINE] | 0.03 | 2060 | 99.2 | 0.03 | 0.03 | 2060 | 76.1 | 2060 | 2060 | 0.03 | – | – | – | –
12 | O=C1CSC(c2c(F)cccc2F)N1Nc1ccccn1 (configuration not stated) | 24.4 | 5.19 | 64.7 | 16.2 | 16.8 | 3.69 | 90.1 | 5.36 | 5.56 | 17.3 | – | – | – | –
13 | O=C1CSC(c2c(Cl)cccc2Cl)N1c1ncnc2[nH]cnc12 (configuration not stated) | – | 1.1 | 50.2 | 11.7 | – | – | 13.1 | – | 1.11 | 11.8 | – | – | – | –
14 | N#Cc1ccc(C2SCC(=O)N2c2ccc(C#N)cn2)cc1 (configuration not stated) | 106 | 2.38 | 30.4 | 74.2 | 80.1 | 1.2 | 128 | 1.59 | 1.71 | 53.6 | – | – | – | –
15 | Cc1cc(C)nc(N2C(=O)CSC2c2c(Cl)cccc2[N+](=O)[O-])c1 (configuration not stated) | 0.08 | 6940 | 91.5 | 0.08 | 0.08 | 1690 | 139 | 1690 | 1740 | 0.02 | – | – | – | –
16 | O=C1CSC(c2c(F)cccc2F)N1c1ncnc2[nH]cnc12 (configuration not stated) | 56.5 | 1.11 | 70.4 | 27.8 | 38.6 | 0.71 | 40.5 | 1.05 | 1.45 | 36.3 | – | – | – | –
17 | Cc1cc(N2C(=O)CSC2c2ccc(C#N)cc2)no1 (configuration not stated) | – | 1.57 | 27.6 | 81.1 | 68.7 | – | 140 | 2.04 | 1.72 | 88.7 | – | – | – | –
18 | COc1cc(OC)nc(N2C(=O)CSC2c2c(Cl)cccc2Cl)n1 (configuration not stated) | 0.2 | 1220 | 76.8 | 0.1 | 0.12 | 427 | 85.4 | 662 | 855 | 0.07 | – | – | – | –
19 | Cc1cccc(C)c1C1SCC(=O)N1NC(=O)c1ccncc1 (configuration not stated) | 38.8 | 1.47 | 14.2 | 18.9 | – | 1.11 | 43.4 | – | 2.29 | 29.4 | – | Not Active | – | –
20 | Cc1cc(N2C(=O)CSC2c2c(F)cccc2F)nc(C)c1Br (configuration not stated) | 0.5 | 192 | 81.8 | 0.7 | 0.77 | 134 | 67.1 | 87.2 | 95.9 | 0.35 | – | – | – | –
21 | COc1cc(OC)nc(N2C(=O)CSC2c2c(Cl)cccc2[N+](=O)[O-])n1 (configuration not stated) | 0.27 | 806 | 79.4 | 0.22 | 0.22 | 298 | 80.6 | 367 | 366 | 0.1 | – | – | – | –
22 | COc1cc(OC)nc(N2C(=O)CSC2c2c(OC)cccc2OC)n1 (configuration not stated) | 8.87 | 49.3 | 93.8 | 4.13 | 7.28 | 17.6 | 156 | 21.5 | 37.8 | 3.17 | – | – | – | –
23 | COc1cccc(OC)c1C1SCC(=O)N1c1cc(C)c(Br)c(C)n1 (configuration not stated) | 2.36 | 38.6 | 85.5 | 1.51 | 2.48 | 36.3 | 85.8 | 34.6 | 56.8 | 2.22 | – | – | – | –
24 | N#Cc1ccc(C2SCC(=O)N2c2ccc(C#N)cc2)cc1 (configuration not stated) | 63.4 | 1.1 | – | 61.2 | 55.7 | 1.18 | 75 | 1.34 | 1.22 | 67.8 | – | – | – | –
25 | Cc1ccnc(N2C(=O)CSC2c2ccc(C#N)cc2)n1 (configuration not stated) | – | 1.41 | 43.5 | 55 | – | – | 121 | – | 2.2 | 85.7 | Not Active | Not Active | – | –
26 | Cc1cc(N2C(=O)CSC2c2ccc(C#N)cc2)nc(C)c1Br (configuration not stated) | – | – | 37.5 | 39.1 | – | – | 43.8 | – | 1.11 | – | – | – | Not Active | –
27 | COc1cccc(OC)c1C1SCC(=O)N1c1cc(C)on1 (configuration not stated) | 18.4 | 11 | 62.2 | – | 20.2 | 6.77 | 125 | 6.18 | – | 11.3 | – | – | – | Not Active
28 | O=C(NN1C(=O)CSC1c1c(F)cccc1Cl)c1ccncc1 (configuration not stated) | – | – | 81.7 | – | – | – | 105 | – | – | – | – | – | Not Active | Not Active
